EC50, IC50 and inhibition data for eleven compounds are collected here from ChEMBL document CHEMBL1148384, “Design and synthesis of peptidomimetic protein farnesyltransferase inhibitors as anti-Trypanosoma brucei agents” (J Med Chem, 2004).

In experiment [1] the test system is NIH3T3. The experiment can be described thus: Effective dose against murine 3T3 fibroblasts cells. It counts as functional. To be noted: Mus musculus, read-out: ED50 (the source's name). The essentials: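 Murine 3T3 fibroblasts were grown in RPMI 1640 with 10% FBS and held 72 h with compound at 37 °C, 5% CO2.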
Experiment [2] concerns Trypanosoma brucei brucei. Put plainly: Effective dose required to inhibit the growth of Trypanosoma brucei. It counts as functional. To be noted: read-out: ED50 (the source's name). A digest of the protocol: (§1)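 Bloodstream-form strain 427 was grown in HMI-9 with 10% FBS at 37 °C, 5% CO2. Cells were seeded at 1 × 10^4 trypomastigotes/well in triplicate, with serial dilutions from 20 mM DMSO stocks. Growth was read with Alamar Blue at 48 h, pentamidine served as positive control, and ED50 was fitted from the curves.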

Experiment [3] concerns Trypanosoma brucei rhodesiense. The experiment can be described thus: Effective dose required to inhibit the growth of Trypanosoma brucei rhodesiense. It counts as functional. To be noted: read-out: ED50 (the source's name). A digest of the protocol:
(§2)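 Bloodstream-form trypomastigotes of strain STIB 900 were grown in HMI-18 with nonessential amino acids, glucose and 15% heat-inactivated FCS at 37 °C, 5% CO2. Compounds were given as serial dilutions, in triplicate, from 1 × 10^4 cells/well. Cultures ran 72 h before Alamar Blue read-out, and ED50 was fitted.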

Experiment [4] deals with protein farnesyltransferase (Trypanosoma brucei). Put plainly: Inhibition of Trypanosoma brucei protein farnesyltransferase.
The subject of experiment [5] is protein farnesyltransferase (Trypanosoma brucei). The experiment can be described thus: Inhibition of against Trypanosoma brucei protein farnesyltransferase at 50 nM concentration.
Experiment [6] shares this test system. The experiment can be described thus: Inhibition of Trypanosoma brucei protein farnesyltransferase at 50 nM concentration (65-74%).
In experiment [7] the target is Protein farnesyltransferase (Homo sapiens, UniProt P49354+P49356). Put plainly: Inhibition of mammalian protein farnesyltransferase. The format is protein-complex assay.
The subject of experiment [8] is NIH3T3. The experiment can be described thus: Dose required to block Ras farnesylation in mouse 3T3 fibroblasts. The format is functional. To be noted: read-out: ED50 (the source's name).
Experiment [9] relates to Trypanosoma brucei rhodesiense. Put plainly: Dose required to inhibit growth of Trypanosoma brucei rhodesiense; 14->60 uM. To be noted: read-out: ED50 (the source's name). It counts as functional. The essentials:
as §2

Experiment [10] addresses protein farnesyltransferase (Trypanosoma brucei). The experiment can be described thus: Inhibition of Trypanosoma brucei protein farnesyltransferase at 50 nM.
In experiment [11] the test system is Trypanosoma brucei brucei. The experiment can be described thus: Dose required to inhibit growth of Trypanosoma brucei; 1-5 uM. To be noted: read-out: ED50. It counts as functional. The essentials: as §1
For experiment [12], the system named is Trypanosoma brucei rhodesiense. The experiment can be described thus: Dose required to inhibit growth of Trypanosoma brucei rhodesiense; 0.38-0.92 uM. It counts as functional. To be noted: read-out: ED50. The essentials: as §2
Experiment [13] concerns protein farnesyltransferase (Trypanosoma brucei). The experiment can be described thus: Inhibition of Trypanosoma brucei protein farnesyltransferase at 50 nM (0-17%).
For experiment [14] the test system is unchanged. The experiment can be described thus: Inhibition of Trypanosoma brucei protein farnesyltransferase at 50 nM (29-41%).

In the case of `CSCC[C@H](NC(=O)c1ccc(NC(=O)Cc2cncn2C)cc1-c1ccccc1C)C(=O)O`, the results for the EC50 (in the experiment on NIH3T3 [1]; in [2]; in experiment [3]) were greater than 25 µM, greater than 25 µM and greater than 60 µM, respectively. For the same compound, the midpoint of inhibition in experiment [4], the IC50, lay at 0.0066 µM. In addition, the inhibition (usually the percentage by which the read-out fell short of the control) in experiment [5] is 83.2%.
For `CSCC[C@H](NC(=O)c1ccc(NCc2cncn2Cc2cccc(C#N)c2)cc1-c1ccccc1)C(=O)O`, the EC50 in the experiment with NIH3T3 [1] was greater than 10 µM; in experiment [2], greater than 10 µM; in [3], greater than 60 µM. Besides, in experiment [6], the inhibition was no more than 74%.
As for `CSCC[C@H](NC(=O)c1ccc(CNCc2c[nH]cn2)cc1-c1ccccc1C)C(=O)O`, the EC50 with NIH3T3 [1] was greater than 25 µM; in [2], 1 µM; in experiment [3], 0.2 µM; with NIH3T3 [8], 0.02 µM. The IC50 – broadly, the concentration at which inhibition is half-maximal – in [7] was 0.00086 µM; in [4] it was 0.0018 µM. This compound returned an inhibition in experiment [5] of 96.1%.
For the compound `CSCC[C@H](NC(=O)c1ccc(NCc2cncn2Cc2cccc(C)c2)cc1-c1ccccc1)C(=O)O`, the EC50 with NIH3T3 [1] was greater than 10 µM; in experiment [2], greater than 10 µM; in experiment [3], greater than 60 µM. The same compound yielded an inhibition in experiment [6] of no more than 74%.
As to `CSCC[C@H](NC(=O)c1ccc(NCc2cncn2Cc2ccc(-c3ccccc3)cc2)cc1-c1ccccc1)C(=O)O`, the figures for the EC50 in experiment [9] and in experiment [2] were greater than 60 µM and greater than 10 µM, respectively. In [10], this compound returned a concentration for half-maximal inhibition (IC50) of 0.008 µM. The inhibition in experiment [5] was 85.6%.
Regarding `COC(=O)[C@H](CCSC)NC(=O)c1ccc(NCc2cncn2Cc2cccc(Cl)c2)cc1-c1ccccc1`, the EC50 in the experiment with NIH3T3 [1] was greater than 10 µM; in [11], no more than 5 µM; in [12] it was no more than 0.92 µM. The inhibition in experiment [13] was no more than 17%.
With `CSCC[C@H](NC(=O)c1ccc(NCc2cncn2Cc2ccccc2Cl)cc1-c1ccccc1)C(=O)O`, the figures for the EC50 (in the experiment on NIH3T3 [1]; in experiment [2]; in experiment [3]) were greater than 10 µM, greater than 10 µM and greater than 60 µM, respectively. Further, the inhibition in experiment [14] is no more than 41%.
Consider `COC(=O)[C@H](CCSC)NC(=O)c1ccc(NC[C@@H](N)CS)cc1-c1ccccc1`, for which the values for the EC50 (with NIH3T3 [1]; in [2]) were greater than 25 µM and 0.7 µM, respectively. The compound also showed an IC50 in experiment [4] of 0.04 µM.
Turning to `CSCC[C@H](NC(=O)c1ccc(NCc2cncn2Cc2ccccc2C)cc1-c1ccccc1)C(=O)O`, the figures for the EC50 (in the experiment on NIH3T3 [1]; in [2]; in experiment [3]) were greater than 10 µM, greater than 10 µM and greater than 60 µM, respectively. Besides, the inhibition in experiment [14] was no more than 41%.
As to `CSCC[C@H](NC(=O)c1ccc(NCc2cncn2Cc2cccc(Cl)c2)cc1-c1ccccc1)C(=O)O`, the values for the EC50 (in the experiment on NIH3T3 [1]; in [2]; in experiment [3]) were greater than 10 µM, greater than 10 µM and greater than 60 µM, respectively. In [6], this compound displayed an inhibition of no more than 74%.
Turning to `CSCC[C@H](NC(=O)c1ccc(NCc2cncn2Cc2ccccc2C#N)cc1-c1ccccc1)C(=O)O`, the EC50 with NIH3T3 [1] is greater than 10 µM; in experiment [2] it was greater than 10 µM; in experiment [3], greater than 60 µM. The compound also showed an inhibition in experiment [14] of no more than 41%.
